Experimental data: article PMC8489793 (ACS chemical biology, 2019)
Entries after “also recorded” stand apart in the source; their conditions may differ.

How the values were obtained:
[1] = tested on: primary mouse mammary epithelial cells (MECs) organoids; assay: 3D organoid model of normal mammary growth and branching morphogenesis; type: cell-based; settings: for delay in branching morphogenesis: single agent; for organoids killed: 3D branching assay
Procedure, shortened: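 Primary mouse mammary epithelial cells embedded in Matrigel and stimulated to branch with FGF2. Test compound and/or ZnSO4, or vehicle, added from 48 h. At 144 h, organoids stained with Hoechst (nuclei), calcein AM (live) and SYTOX Orange (dead), then imaged.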

[2] = tested on: immortalized human mammary epithelial cells (hTERT-HMEC); settings: 10 μM; cited from earlier work
[3] = tested on: epidermal growth factor (EGF)-stimulated DNA synthesis; settings: cited from earlier work
[4] = tested on: untransformed mouse MECs and MCF-10A cells, in comparison to MCF-7 cells; assay: intracellular Zn^2+ by FluoZin-3, comparison of zinc interactors; type: cell-based; settings: 3 h, absence of exogenous Zn^2+
[5] = tested on: primary metastatic tumor cells derived from malignant pleural effusions (PEs) of breast cancer patients; settings: 10 μM; PE cells; cited from earlier work
[6] = tested on: transformed and untransformed cells; assay: cell viability; type: cell-based; settings: 48 h; ATP quantification
[7] = tested on: a variety of cancer cell lines; settings: read-out: IC50s; cited from earlier work
[8] = tested on: transformed and untransformed cell types; type: cell-based; settings: ZNA (30 μM) or clioquinol (30 μM) with ZnSO4; propidium iodide
[9] = tested on: metal trafficking genes in MCF-7 cells; assay: RT-PCR of metal trafficking gene induction; type: cell-based, human; settings: ZNA 30 μM, 3 or 24 h, normalized to GAPDH
Procedure, shortened: (§1)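 Real-time PCR of metal trafficking gene induction after 3 or 24 h exposure to test compound at 30 μM, run in quadruplicate.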

[10] = tested on: MCF-10A cells; assay: intracellular Zn^2+ by FluoZin-3 and flow cytometry; type: cell-based, human
Procedure, shortened: (§2)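 Intracellular free Zn2+ measured by FluoZin-3 staining and flow cytometry after 1, 3, 24 or 48 h of treatment with test compound, with or without ZnSO4. For MCF-7, an extra 24 h arm included actinomycin D to block transcription. Mean and SEM of three replicates, compared with control.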

[11] = tested on: MCF-7, T47D, and MDA-MB231 breast cancer cell lines; assay: dose–response assays in breast cancer cell lines; type: cell-based, human; settings: malignant cell lines; 5 days
Procedure, shortened: (§3)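 Viability dose–response after 5 days of treatment in untransformed MCF-10A cells and in MCF-7, T47D and MDA-MB-231 breast cancer lines. Mean and SD of three replicates.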

[12] = tested on: MCF-7 cells; assay: intracellular Zn^2+ by FluoZin-3 and flow cytometry; type: cell-based, human
Procedure, shortened: as §2

[13] = tested on: MCF-10A and MCF-7 cells; assay: evaluation of focused library; type: cell-based, human; settings: MCF-7 versus MCF-10A; listed as compound 4
Procedure, shortened: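 MCF-7 breast cancer and untransformed MCF-10A mammary epithelial cells were given a range of test compound concentrations to generate dose–response curves. MCF-7 EC50 was the mean of three replicates. ΔAUC was the difference in area under the curve between MCF-7 and MCF-10A.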

[14] = tested on: cancer cells; assay: long-term colony formation after 24 h treatment; type: cell-based, human; settings: 24 h treatment then 3 weeks without compound
Procedure, shortened: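 Cells were exposed to test compound for 24 h, then grown in compound-free medium for 21 days. Colonies were stained with crystal violet and quantified, and the mean and standard deviation of four replicates were reported.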

[15] = tested on: MCF-10A cells; assay: total cellular Zn^2+ by ICP-AES; type: cell-based, human; settings: cotreatment with Zn^2+
Procedure, shortened: (§4)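 Total cellular zinc determined by inductively coupled plasma atomic emission spectroscopy after 3 h treatment with test compound alone or together with ZnSO4.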

[16] = tested on: MCF-10A cells; assay: long-term colony formation after 24 h treatment; type: cell-based, human; settings: 24 h treatment then 3 weeks without compound
Procedure, shortened: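 Cells treated 24 h, then cultured 21 days in compound-free medium. Surviving colonies stained with crystal violet and quantified. Mean and SD of four replicates.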

[17] = tested on: cytosolic cathepsin in MCF-7 cells; assay: cytosolic cathepsin activity / cytoplasmic fractionation; type: cell-based, human
Procedure, shortened: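 Cells given test compound plus ZnSO4 for 6 h. Cytoplasmic cathepsin activity then measured with an enzymatic assay and expressed as mean activity relative to control. SEM of three experimental replicates.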

[18] = tested on: MCF-10A cells; assay: cellular proliferation by EdU incorporation; type: cell-based, human; settings: 6 h
Procedure, shortened: (§5)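 Proliferation measured as percent EdU incorporation after 6 h with test compound (30 μM) and/or ZnSO4 (30 μM). Mean and SEM of three experimental replicates; compared against control.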

[19] = tested on: MT1 and MT2 in renal and hepatic tissue; assay: RT-PCR of metallothionein expression in tissue of treated mice; type: in vivo; settings: 100 mg/kg intraperitoneal, nontumor bearing FVB/NJ mice
Procedure, shortened: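 Nontumor-bearing FVB/NJ mice received 100 mg/kg test compound intraperitoneally or vehicle, and were sampled 3 or 24 h later. MT1 and MT2 expression in kidney and liver was measured by real-time PCR, normalised to β-actin and expressed relative to controls.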

[20] = tested on: PyMT mammary tumors; assay: transplanted PyMT mouse mammary tumor model; type: in vivo
Procedure, shortened: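 PyMT-expressing mouse mammary cells were transplanted into the fat pads of 3-week-old female FVB mice. Tumour-bearing mice were assigned to four groups for 21 days: test compound 100 mg/kg i.p. once daily, 25 mM ZnSO4 continuously in drinking water, both, or PBS i.p. once daily. Mice were euthanised at 2 cm tumour diameter, and Kaplan–Meier survival analysis was used.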

[21] = tested on: metal trafficking genes in MCF-10A cells; assay: RT-PCR of metal trafficking gene induction; type: cell-based, human; settings: ZNA 30 μM, 3 or 24 h, normalized to GAPDH
Procedure, shortened: as §1

[22] = tested on: MCF-7 cells; assay: cellular proliferation by EdU incorporation; type: cell-based, human; settings: 6 h
Procedure, shortened: as §5

[23] = tested on: MCF-10 and MCF-7 cell lines; assay: cell viability; type: cell-based, human
Procedure, shortened: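 Test compound combined with exogenously added transition metal ions. Viability read as cellular ATP content after 24 h of treatment. Mean and SEM of three replicates, each normalized to its respective control.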

[24] = tested on: MCF-7 cells; assay: FluoZin-3 and LysoTracker colocalization; type: cell-based, human; settings: ZNA (30 μM) and ZnSO4 (30 μM), 2 h
Procedure, shortened: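 Cells exposed 2 h to test compound (30 μM) and/or ZnSO4 (30 μM). Costained with FluoZin-3 (zinc), LysoTracker (lysosomes) and Hoechst, then imaged by fluorescence microscopy. Overlap of FluoZin-3 and LysoTracker signals quantified.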

[25] = tested on: PyMT primary tumor organoids; assay: 3D primary tumor organoid culture; type: cell-based; settings: 144 h
Procedure, shortened: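 PyMT mouse tumor cells embedded as organoids in Matrigel and cultured 144 h. Test compound and/or ZnSO4, or vehicle, present from 48 h to the end. Final staining with Hoechst, calcein AM (live) and SYTOX Orange (dead), then imaged.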

[26] = tested on: MCF-7 cells; assay: total cellular Zn^2+ by ICP-AES; type: cell-based, human; settings: 3 h, ZNA or ZNA/ZnSO4
Procedure, shortened: as §4

[27] = tested on: hTERT-HMEC; assay: dose–response assay in immortalized mammary epithelial cells; type: cell-based, human; settings: therapeutic window; hTERT-HMEC per Figure 2C; 4 days
Procedure, shortened: (§6)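 Dose–response after 4 days of treatment in immortalized primary human mammary epithelial cells (hTERT-HMEC) or in primary metastatic, chemoresistant breast cancer cells from a patient's malignant pleural effusion. A 12-point series is stated for the effusion cells. Mean and SD of three replicates.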

[28] = tested on: malignant pleural effusion cells (PE1005339); assay: 12-point dose–response assay in malignant pleural effusion cells; type: cell-based, human; settings: PE1005339 tumor cells; 12-point dose–response; 4 days
Procedure, shortened: as §6

[29] = tested on: MCF-7 cells; assay: cell death by propidium iodide staining and flow cytometry; type: cell-based, human; settings: cotreatment with ZnSO4, within 24 h
Procedure, shortened: (§7)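 Cells treated 24 h with test compound combined with ZnSO4, then stained with propidium iodide and analysed by flow cytometry. Mean and SEM of three replicates, normalized to the control sample.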

[30] = tested on: caspase 3/7, 8, or 9 activity in T47D, MDA-MB-231, and MCF-10A; assay: quantification of caspase activity; type: cell-based, human; settings: 6 or 72 h
Procedure, shortened: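 Caspase activity quantified after 6 or 72 h exposure to test compound with ZnSO4; staurosporine used as positive control. Mean and SD of three replicates.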

[31] = tested on: MCF-10A; assay: cell death by propidium iodide staining and flow cytometry; type: cell-based, human
Procedure, shortened: as §7

[32] = tested on: MCF-10A; assay: dose–response assay in untransformed mammary epithelial cell line; type: cell-based, human; settings: 5 days
Procedure, shortened: as §3

O=S(=O)([O-])[O-].[Zn+2] [ZnSO4]
delay in branching morphogenesis [1]: 24 h

naamidine A
decrease in cell viability [2]: 100% | inhibition of EGF-stimulated DNA synthesis [3]: submicromolar | intracellular Zn^2+ levels (FluoZin-3) [4]: decreased or unchanged | organoids killed ([1]; compound alone): 100% | effect of exogenous ZnSO4 on cytotoxic effects in organoids ([1]; with exogenous ZnSO4): rescued the cytotoxic effects | decrease in cell viability [5]: 100%

Oc1c(I)cc(Cl)c2cccnc12 [clioquinol]
toxicity of combination with ZnSO4 [6]: toxic to both transformed and untransformed cells | IC50 [7]: 5 to 50 µM | intracellular Zn^2+ levels (FluoZin-3) [4]: increase in intracellular Zn^2+ | organoids killed ([1]; compound alone): 100% | organoids killed ([1]; with ZnSO4): 100% | cytotoxic effect of combination with ZnSO4, time-course [8]: cytotoxic toward all cell types tested

COc1ccc(-c2c(Cc3ccccc3)[nH]/c(=N\C(=O)c3ccccc3F)n2C)cc1 [ZNA, zinaamidole A]
metal trafficking gene expression [9]: 75 fold | increase in intracellular Zn^2+ (FluoZin-3) ([10]; 48 h, no exogenous Zn^2+): 2 fold | intracellular Zn^2+ level versus vehicle control (FluoZin-3) ([10]; cotreatment with Zn^2+): less than 10 fold | cell viability [11]: decreased cell viability | intracellular Zn^2+ on cotreatment with Actinomycin D versus ZNA-alone ([12]; 24 h, with ACTD): statistically significant increase | increase in FluoZin-3 fluorescence (intracellular Zn^2+) ([12]; 48 h, no exogenous Zn^2+): 13 fold | intracellular Zn^2+ concentration (FluoZin-3) ([12]; in the presence of 30 μM Zn^2+, 3 h): 170 times | potency and selectivity (EC50 in MCF-7, ΔAUC between MCF-7 and MCF-10A) [13]: significant increase in potency and selectivity; also recorded: greatest balance of potency and selectivity | long-term proliferative potential (colonies) [14]: significantly affected long-term proliferative potential | total cellular Zn^2+ (ICP-AES) [15]: below detectable levels | effect on long-term proliferative potential (colonies) [16]: greatly attenuated | cytosolic cathepsin activity ([17]; MCF-7, combination of ZNA and ZnSO4, 6 h): significant increase | cytosolic cathepsins B, D, and L relative to untreated cells ([17]; MCF-7s, ZNA/ZnSO4, cytoplasmic fractionation): increase | EdU incorporation ([18]; ZNA (30 μM)/ZnSO4 (30 μM)): only partially inhibiting | EdU incorporation ([18]; ZNA alone 30 μM): only a partial reduction | MT1 and MT2 expression versus control treated mice ([19]; 3 h): increased | MT1 and MT2 expression ([19]; 24 h): decreased | survival versus control-treated or ZnSO4-only groups ([20]; ZNA 100 mg/kg i.p. once a day plus 25 mM ZnSO4 in drinking water, 21 days): significant survival advantage | general toxicity, adverse reactions, body weight ([20]; ZNA 100 mg/kg i.p. once a day, 21 days): no general toxicity, adverse reactions, or decreases in body weight | survival versus control-treated or ZnSO4-only groups ([20]; ZNA alone 100 mg/kg i.p. once a day for 21 days): significant survival advantage | general toxicity, adverse reactions, body weight ([20]; combination of ZNA and ZnSO4, 21 days): no general toxicity, adverse reactions, or decreases in body weight | metal trafficking gene expression [21]: 5 fold | EdU incorporation ([22]; ZNA (30 μM)/ZnSO4 (30 μM)): complete block | EdU incorporation ([22]; ZNA alone 30 μM): only a partial reduction | effect on cell viability in combination with Zn^2+ ([23]; MCF-10A and MCF-7, 24 h, ATP): highly synergistic and cancer selective | effect on cell viability in cotreatment with Cu^2+ ([23]; MCF-10 and MCF-7, 24 h, ATP): nonselective cell death | effect on cell viability with Ni, Co, and Mn compared to ZNA alone ([23]; broader series of metals): minimal changes in cell viability | effect on cell viability in combination with Fe^2+ ([23]; untransformed and transformed cell lines, 24 h, ATP): relatively little effect | FluoZin-3 and LysoTracker overlap [24]: significant increase | organoids with strong cell extrusion phenotype ([25]; ZNA-alone): about 70% | organoids to which treatment was cytotoxic ([25]; ZNA/ZnSO4 cotreatment): over 80% | total cellular Zn^2+ (ICP-AES) [26]: increase in total cellular Zn^2+ | IC50 [27]: > 100 µM | EC50 [28]: 4.12 µM | cell death [29]: > 80% | organoids healthy with no visible extruding cells ([1]; combination ZNA/ZnSO4, 144 h): Greater than 60% | organoids with either full or partial branching ([1]; combination ZNA/ZnSO4, 144 h): approximately 90% | delay in branching morphogenesis [1]: 24 h | cytotoxic effect of combination with ZnSO4, time-course [8]: only observed in the transformed cell line | caspase 3/7, 8, or 9 activity ([30]; ZNA alone, MDA-MB-231, MCF-10A): either minimal or not observed | caspase 3/7, 8, or 9 activity ([30]; ZNA/ZnSO4, MDA-MB-231, MCF-10A): either minimal or not observed | cell death ([31]; ZNA alone, 24 h): unaffected | cell death ([31]; combination with ZnSO4, 24 h): unaffected | sensitivity (cell viability) [32]: reduced sensitivity
